Consider 1 compound from ChEMBL document CHEMBL5108071, “Potent and Specific Activators for Mitochondrial Sirtuins Sirt3 and Sirt5” (J Med Chem, 2022).

In general, Kd refers to the equilibrium constant for the complex coming apart.

For test [1], the target named is T1, NAD-dependent protein deacylase sirtuin-5, mitochondrial (Homo sapiens, UniProt Q9NXA8). Nature of the test: Binding affinity to N-terminal his-tagged human SIRT5 (34 to 302 residues) expressed in Escherichia coli assessed as dissociation constant using NAD+ as substrate. An outline of the steps: (§1)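 MST binding: Sirt5 labelled 2 h at room temperature in the dark with twofold molar excess FITC in PBS pH 7.4, free dye removed; 10 nM labelled protein incubated with ligand plus saturating 0.5 mM peptide or 5 mM NAD+ in PBS, 10% DMSO, 30 min on ice; read at 25 °C.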

The target of test [2] is T1, NAD-dependent protein deacylase sirtuin-5, mitochondrial. Nature of the test: Binding affinity to N-terminal his-tagged human SIRT5 (34 to 302 residues) expressed in Escherichia coli assessed as dissociation constant using CPS1-succK537 peptide as substrate. The essentials: as §1

Structures are written as SMILES.

T1 sequence (Q9NXA8 whole entry, the tested form may be a part): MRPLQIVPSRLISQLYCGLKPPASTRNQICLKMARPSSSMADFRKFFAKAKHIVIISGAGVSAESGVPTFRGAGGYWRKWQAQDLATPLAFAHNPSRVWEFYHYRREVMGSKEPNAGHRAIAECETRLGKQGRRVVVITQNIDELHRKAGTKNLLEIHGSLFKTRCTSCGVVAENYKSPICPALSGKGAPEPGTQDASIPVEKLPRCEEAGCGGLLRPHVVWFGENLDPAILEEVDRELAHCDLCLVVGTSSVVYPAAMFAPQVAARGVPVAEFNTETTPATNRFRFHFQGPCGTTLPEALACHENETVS

Turning to `CCOC(=O)C1=CN(C(=O)c2ccccc2)C=C(C(=O)OCC)C1c1ccsc1`, the results for the Kd in test [1] and in test [2] were 28 µM and 24 µM, respectively.
